Assay results: PMC5362268 (Cell, 2017)
Residues, ends and D or L forms follow the SMILES beside them. *: point of attachment. Cbz = O=C(OCc1ccccc1)*

Assays:
DLD-1 cells = assay: Pan-RAS siRNA knockdown and viability; format: cell-based, human; conditions: si-panRAS vs non-targeting siRNA, 24 h, CellTiter-Glo
In short: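 DLD-1 cells reverse-transfected in 6-well plates with siRNA pools against HRAS, KRAS and NRAS, or a non-targeting pool. Cells then re-suspended in serum-free RPMI and seeded at 10,000 cells/well in 384-well plates overnight. Dilution series added from 10× stocks in serum-free Opti-mem; 24 h incubation; viability by CellTiter-Glo.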

[1] = tested on: BRAF^V600E-CAAX-expressing MEF cells; assay: Viability assay in mouse embryo fibroblasts; format: cell-based; conditions: compared with Kras^lox/lox MEFs

SMILES	effect of combined HRAS, NRAS and KRAS knockdown on compound lethality (DLD-1 cells)	sensitivity of BRAF^V600E-CAAX-expressing cells [1]
CC(C)C[C@@H](C=O)NC(=O)[C@H](CC(C)C)NC(=O)[C@H](CC(C)C)NC(=O)OCc1ccccc1 [MG132, reference compound] (Cbz-Leu-Leu-Leu-aldehyde)	did not sensitize	–
CCCS(=O)(=O)Nc1ccc(F)c(C(=O)c2c[nH]c3ncc(-c4ccc(Cl)cc4)cc23)c1F [vemurafenib, reference compound]	–	more sensitive
